Data: ChEMBL document CHEMBL4725282, “Discovery of a Conformationally Constrained Oxazolidinone with Improved Safety and Efficacy Profiles for the Treatment of Multidrug-Resistant Tuberculosis” (J Med Chem, 2020)

Experiments:
[1] = MRT (0 to t) in Balb/c mouse at 2.5 mg/kg, iv by LC-MS/MS analysis; format: ADME, organism-based; settings: in vivo
Summary of the method: (§1)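 Female BALB/c mice (20–25 g), five per route. Oral dose 25 mg/kg in 0.5% carboxymethyl cellulose; i.v. dose 2.5 mg/kg in 10% DMSO/physiological saline. Blood sampled 5 min–72 h after p.o. and 2 min–48 h after i.v. Analyte quantified by LC/MS/MS (ESI positive, C18, isocratic methanol/water). Parameters from non-compartmental analysis.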

[2] = Inhibition of mitochondrial protein synthesis in rat H9c2 cells measured after 5 days by ELISA; format: cell-based; settings: H9c2, 120 h
Summary of the method: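 H9C2 cells in DMEM with 10% FBS, seeded 1500/well. After 18 h, compound added at final 0.03–200 μM (3-fold series), then 5 days at 37 °C, 5% CO2; 0.5% DMSO negative control. MPS inhibition read by MitoBiogenesis In-Cell ELISA; IC50 calculated.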

[3] = AUC (0 to t) in Balb/c mouse at 2.5 mg/kg, iv by LC-MS/MS analysis; format: ADME, organism-based; parameters: dose 2.5 mg/kg; settings: in vivo; summary of the method: as §1
[4] = Inhibition of human Nav1.5 expressed in CHO cells at -80 mV holding potential by whole-cell patch-clamp method; format: cell-based
Summary of the method: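 CHO cells expressing Nav1.5, whole-cell patch clamp. Extracellular saline with 132 mM NaCl, 10 mM HEPES, pH 7.35; KCl/EGTA/MgATP pipette solution. Holding potential -80 mV, 20 ms step to -10 mV. Final compound concentrations 0.3–30 μM, diluted from DMSO stocks.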

[5] = Stability in CD-1 mouse liver microsome at 1 uM measured after 30 mins in absence of NADPH by LC-MS/MS analysis; format: ADME; settings: microsomes, 0.5 h
Summary of the method: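 Liver microsomes (male CD-1 mouse or pooled human), 1 mg/mL protein, compound 1 µM, 37°C with shaking. Started with 1 mM NADPH or run without cofactor. Quenched with ice-cold ACN/MeOH containing internal standard. Parent quantified by LC-MS/MS; 30 min concentration normalised to time zero.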

[6] = Cmax in Balb/c mouse at 2.5 mg/kg, iv by LC-MS/MS analysis; format: ADME, organism-based; parameters: route intravenous, dose 2.5 mg/kg; settings: in vivo; summary of the method: as §1
[7] = Tmax in Balb/c mouse at 25 mg/kg, po by LC-MS/MS analysis; format: ADME, organism-based; settings: in vivo
Summary of the method: (§2)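 Female BALB/c mice, 20-25 g, five per route. Dosed 25 mg/kg p.o. in 0.5% carboxymethyl cellulose or 2.5 mg/kg i.v. in 10% DMSO/saline. Blood sampled 5 min-72 h (p.o.) or 2 min-48 h (i.v.), quantified by LC/MS/MS with ESI+. Parameters by non-compartmental analysis; F = (AUCpo×dose_iv)/(AUCiv×dose_po)×100%.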

[8] = Mutagenicity in Salmonella typhimurium TA98 up to 1000 ug measured after 48 to 72 hrs in presence of S9 fraction by Ames test; format: toxicity, subcellular; settings: salmonella enterica subsp. enterica serovar typhimurium, dose <=1000 µg, time 48-72 hrs
Summary of the method: (§3)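 Mini-Ames, plate incorporation in 6-well format. Bacteria, compound (DMSO vehicle, top 1000 µg/well), and 10% S9 mix or PBS were mixed into molten agar at 45°C and poured over minimal agar, then incubated 37°C for 48-72 h. Revertants were counted manually and the background lawn inspected. A result is positive at ≥2-fold the mean vehicle revertants with a dose-related increase.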

HepG2 = assay: Cytotoxicity against human HepG2 cells assessed as reduction in cell viability measured after 48 hrs by MTT assay; format: cell-based; settings: HepG2, 48 h
Summary of the method: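 Cytotoxicity on Vero or HepG2 cells by MTT assay, run as previously reported.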

[9] = target: T1, Amine oxidase [flavin-containing] A (Homo sapiens, UniProt P21397); assay: Inhibition of recombinant human MAOA expressed in baculovirus infected insect cells using kynuramine as substrate measured after 20 mins by LC-MS/MS analysis
T1 sequence (P21397 whole entry): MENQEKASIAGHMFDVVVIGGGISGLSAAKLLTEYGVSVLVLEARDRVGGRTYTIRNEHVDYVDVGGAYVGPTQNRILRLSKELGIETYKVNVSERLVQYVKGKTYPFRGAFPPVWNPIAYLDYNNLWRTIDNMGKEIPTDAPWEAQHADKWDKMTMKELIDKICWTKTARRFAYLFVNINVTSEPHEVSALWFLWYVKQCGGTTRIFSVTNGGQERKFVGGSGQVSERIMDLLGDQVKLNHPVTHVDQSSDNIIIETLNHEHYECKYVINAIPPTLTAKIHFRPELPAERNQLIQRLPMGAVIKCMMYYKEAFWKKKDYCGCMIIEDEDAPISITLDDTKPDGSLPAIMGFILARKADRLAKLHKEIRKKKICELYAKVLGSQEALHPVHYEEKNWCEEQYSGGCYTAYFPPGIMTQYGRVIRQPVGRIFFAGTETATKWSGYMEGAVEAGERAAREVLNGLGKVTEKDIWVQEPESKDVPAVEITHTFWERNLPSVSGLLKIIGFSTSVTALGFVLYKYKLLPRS
Summary of the method: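 Recombinant human MAO-A or MAO-B (50 μg/mL) in 100 mM potassium phosphate pH 7.4 with 5 mM MgCl2. Kynuramine substrate at 50 μM (MAO-A) or 25 μM (MAO-B). […] 4-Hydroxyquinoline formation measured by LC-MS/MS versus vehicle; IC50 derived.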

[10] = AUC (0 to infinity) in Balb/c mouse at 2.5 mg/kg, iv by LC-MS/MS analysis; format: ADME, organism-based; parameters: time infinity, route intravenous, dose 2.5 mg/kg; settings: in vivo; summary of the method: as §1
[11] = Terminal half life in Balb/c mouse at 25 mg/kg, po by LC-MS/MS analysis; format: ADME, organism-based; settings: in vivo, read-out: beta t1/2 (converted); summary of the method: as §2
[12] = Toxicity in CD-1 mouse assessed as increase in bone marrow micronucleus formation up to 2000 mg/kg, po administered daily via gavage for 2 days measured measured 18 to 24 hrs post last dose by microscopic analysis; format: organism-based; settings: in vivo, 48 h, time 2 day
Summary of the method: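 Male CD-1 (ICR) mice, 28.3-33.3 g, 3 per group. Oral gavage on 2 consecutive days, 24 h apart, at 100-2000 mg/kg; 500, 1000 and 2000 mg/kg analysed. Bone marrow harvested 18-24 h after last dose and scored microscopically for micronucleus frequency and PCE/total erythrocytes.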

[13] = Mutagenicity in Salmonella typhimurium TA100 up to 1000 ug measured after 48 to 72 hrs in absence of S9 fraction by Ames test; format: toxicity; settings: salmonella enterica subsp. enterica serovar typhimurium, dose <=1000 µg, time 48-72 hrs
Summary of the method: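 Mini-Ames test in S. typhimurium TA100, up to 1000 μg/well, DMSO vehicle. Run with 10% S9 mix or PBS in molten top agar on minimal agar, 37 °C for 48-72 h. Revertants counted manually. Positive if revertants rise ≥2-fold over vehicle mean in a dose-related manner.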

[14] = Cmax in Balb/c mouse at 25 mg/kg, po by LC-MS/MS analysis; format: ADME, organism-based; parameters: route oral, dose 25 mg/kg; settings: in vivo; summary of the method: as §1
[15] = MRT (0 to infinity) in Balb/c mouse at 2.5 mg/kg, iv by LC-MS/MS analysis; format: ADME, organism-based; settings: in vivo; summary of the method: as §1
[16] = Mutagenicity in Salmonella typhimurium TA100 up to 1000 ug measured after 48 to 72 hrs in presence of S9 fraction by Ames test; format: toxicity, subcellular; settings: salmonella enterica subsp. enterica serovar typhimurium, dose <=1000 µg, time 48-72 hrs; summary of the method: as §3

SMILES	MRT last [1]	IC50 [2]	AUC(0-t) [3]	IC50 [4]	Stabilty [5]	Cmax [6]	Tmax [7]	Activity [8]	IC50 (HepG2)	IC50 [9]	AUC(0-inf) [10]	half-life [11]	Activity [12]	Activity [13]	Cmax [14]	MRT inf [15]	Activity [16]
CC(=O)NC[C@@H]1OC(=O)N2c3cc(F)c(N4CCSCC4)cc3OC[C@@H]12	0.54 h	> 100 µM	1160 ng·h/mL	> 30 µM	Stable	4200 ng/mL	0.25 h	Non-Toxic	> 64 µg/mL	44.8 µM	1190 ng·h/mL	14.7 h	Non-Toxic	Non-Toxic	3000 ng/mL	0.691 h	Non-Toxic
CC(=O)NC[C@@H]1OC(=O)N2c3cc(F)c(N4CC[S+]([O-])CC4)cc3OC[C@@H]12	3.52 h	60.6 µM	443 ng·h/mL	> 30 µM	Stable	115 ng/mL	0.5 h	Non-Toxic	> 64 µg/mL	> 100 µM	592 ng·h/mL	6.28 h	Non-Toxic	Non-Toxic	1520 ng/mL	6.22 h	Non-Toxic
